Results from ChEMBL document CHEMBL1795313, “Synthesis and antimicrobial activities of hexahydroimidazo[1,5-a]pyridinium bromides with varying benzyl substituents” (Eur J Med Chem, 2011).

How the values were obtained:
[1] = Acute toxicity in po dosed Swiss albino mouse after 24 hrs; type: organism-based; details: in vivo
Outline: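 Mice dosed orally, 5 male and 5 female per group; limit test at 2000 mg/kg, plus classical LD50 test; toxic responses and deaths recorded over 24 h; LD50 derived from lethality.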

Staphylococcus aureus = test: Antimicrobial activity against Staphylococcus aureus 6538/P after 18 hrs by microdilution method; type: functional
Outline: (§1)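 Broth microdilution per NCCLS M7-A4. Stocks kept on nutrient agar at 4 °C. Overnight cultures in double-strength Mueller-Hinton broth, adjusted to 10⁸ cfu/mL against McFarland 0.5. Compounds serially diluted in sterile distilled water (400 down to 0.78). Incubated at 37 °C for 18 h. MIC taken as the first well without turbidity. Wells without organism and water/medium growth controls included.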

[2] = system: Staphylococcus epidermidis; test: Antimicrobial activity against Staphylococcus epidermidis ATCC 12228 after 18 hrs by microdilution method; type: functional; outline: as §1
Bacillus cereus = test: Antimicrobial activity against Bacillus cereus CCM 99 after 18 hrs by microdilution method; type: functional
Outline: (§2)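 NCCLS M7-A4 broth microdilution. Two-fold series from 400 to 0.78 made in sterile distilled water. Overnight bacteria in double-strength Mueller-Hinton broth, adjusted to 10⁸ cfu/mL (McFarland 0.5). Incubated 37 °C, 18 h. MIC taken as the first well without turbidity. Medium-only and water-plus-medium controls.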

Micrococcus luteus = test: Antimicrobial activity against Micrococcus luteus ATCC 9341 after 18 hrs by microdilution method; type: functional; outline: as §2
Proteus vulgaris = test: Antimicrobial activity against Proteus vulgaris ATCC 6897 after 18 hrs by microdilution method; type: functional; outline: as §2
Escherichia coli = test: Antimicrobial activity against Escherichia coli ATCC 8739 after 18 hrs by microdilution method; type: functional; outline: as §1
Salmonella typhimurium = test: Antimicrobial activity against Salmonella Typhimurium CCM 5445 after 18 hrs by microdilution method; type: functional, Salmonella enterica subsp. enterica serovar Typhimurium; outline: as §2
Klebsiella pneumoniae = test: Antimicrobial activity against Klebsiella pneumoniae CCM 2318 after 18 hrs by microdilution method; type: functional; outline: as §2
Candida albicans = test: Antifungal activity against Candida albicans ATCC 10231 after 18 hrs by microdilution method; type: functional
Outline: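 Yeast broth microdilution per NCCLS M27-A. Stock kept on potato dextrose agar at 4 °C. Suspension in double-strength yeast glucose broth, adjusted to 10⁸ cfu/mL by McFarland 0.5. Water-based twofold series (400 down to 0.78) used. Incubated at 37 °C for 18 h. MIC is the lowest concentration with no visible turbidity.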

Pichia kudriavzevii = test: Antifungal activity against Candida krusei ATCC 6258 after 18 hrs by microdilution method; type: functional
Outline: as §2, with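 “M27-A” for “M7-A4”, “microdilution for yeast.” for “microdilution.”, “Inoculum” for “Overnight bacteria”, “yeast glucose” for “Mueller-Hinton”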

[3] = Salmonella enterica, CCM 5445, 18 h

Molecule	LD50 at 24 h [1] [mg/kg]	MIC (Staphylococcus aureus) [µg/mL]	MIC ([2]; ATCC 12228, 18 h) [µg/mL]	MIC (Bacillus cereus; CCM 99, 18 h) [µg/mL]	MIC (Micrococcus luteus; ATCC 9341, 18 h) [µg/mL]	MIC (Proteus vulgaris; ATCC 6897, 18 h) [µg/mL]	MIC (Escherichia coli; ATCC 8739, 18 h) [µg/mL]	MIC (Salmonella typhimurium; [3]) [µg/mL]	MIC (Klebsiella pneumoniae; CCM 2318, 18 h) [µg/mL]	MIC (Candida albicans; ATCC 10231, 18 h) [µg/mL]	MIC (Pichia kudriavzevii; ATCC 6258, 18 h) [µg/mL]	MIC (Candida albicans) [µg/mL]	MIC (Pichia kudriavzevii) [µg/mL]	MIC [2] [µg/mL]	MIC (Bacillus cereus) [µg/mL]	MIC (Micrococcus luteus) [µg/mL]	MIC (Proteus vulgaris) [µg/mL]	MIC (Escherichia coli) [µg/mL]	MIC (Salmonella typhimurium; Salmonella enterica subsp. enterica serovar Typhimurium) [µg/mL]	MIC (Klebsiella pneumoniae) [µg/mL]
FC(F)(F)c1ccc(C[N+]2=CN3CCCCC3C2)cc1.[Br-] (centres undefined)	824	1.56	0.78	3.12	0.78	6.25	0.78	0.78	12.5	0.78	0.78	–	–	–	–	–	–	–	–	–
Fc1c(F)c(F)c(C[N+]2=CN3CCCCC3C2)c(F)c1F.[Br-] (centres undefined)	978	3.12	0.78	6.25	0.78	12.5	25	25	12.5	12.5	3.12	–	–	–	–	–	–	–	–	–
N#Cc1ccc(C[N+]2=CN3CCCCC3C2)cc1.[Br-] (centres undefined)	> 2000	1.56	1.56	3.12	0.78	6.25	0.78	0.78	12.5	0.78	0.78	–	–	–	–	–	–	–	–	–
Cc1cc(C)c(C[n+]2cn(C)c3ccccc32)c(C)c1.[Cl-]	–	1600	1600	–	–	–	1600	–	–	1600	–	–	–	–	–	–	–	–	–	–
Clc1ccc(C[N+]2=CN3CCCCC3C2)cc1.[Br-] (centres undefined)	> 2000	1.56	0.78	3.12	0.78	6.25	3.12	0.78	12.5	0.78	0.78	–	–	–	–	–	–	–	–	–
NYSTATIN	–	–	–	–	–	–	–	–	–	–	–	6.25	3.12	–	–	–	–	–	–	–
Cc1cc(C)c(CN2C=[N+](Cc3c(C)cc(C)cc3C)C3CCCCC32)c(C)c1.[Cl-] (centres undefined)	–	100	1600	–	–	–	1600	–	–	1600	–	–	–	–	–	–	–	–	–	–
Clc1ccc(C[N+]2=CN3CCCCC3C2)c(Cl)c1.[Br-] (centres undefined)	1890	0.78	0.78	3.12	0.78	1.56	3.12	0.78	12.5	0.78	0.78	–	–	–	–	–	–	–	–	–
Cc1cc(C)c(C)c(C[N+]2=CN3CCCCC3C2)c1C.[Br-] (centres undefined)	1950	50	6.25	100	12.5	6.25	50	50	200	50	6.25	–	–	–	–	–	–	–	–	–
C1=[N+](Cc2ccccc2)CC2CCCCN12.[Br-] (centres undefined)	907	100	50	> 400	3.12	> 400	> 400	> 400	> 400	> 400	> 400	–	–	–	–	–	–	–	–	–
Cc1c(C)c(C)c(C[N+]2=CN3CCCCC3C2)c(C)c1C.[Br-] (centres undefined)	1110	25	3.12	12.5	12.5	6.25	12.5	12.5	50	50	3.12	–	–	–	–	–	–	–	–	–
Cc1ccc(C[N+]2=CN3CCCCC3C2)cc1.[Br-] (centres undefined)	> 2000	3.12	1.56	< 0.78	6.25	6.25	0.78	50	0.78	3.12	0.78	–	–	–	–	–	–	–	–	–
CC(C)(C)c1ccc(C[N+]2=CN3CCCCC3C2)cc1.[Br-] (centres undefined)	838	100	100	200	12.5	50	200	100	200	25	50	–	–	–	–	–	–	–	–	–
Cc1cc(C)c(C[N+]2=CN3CCCCC3C2)c(C)c1.[Br-] (centres undefined)	758	50	25	200	6.25	50	200	100	200	50	12.5	–	–	–	–	–	–	–	–	–
GENTAMICIN	–	3.12	–	–	–	–	–	–	–	–	–	–	–	1.56	6.25	1.56	0.78	3.12	6.25	25
